Measurements taken from ChEMBL document CHEMBL4130628, “Identification and Pharmacological Profile of an Indane Based Series of Ghrelin Receptor Full Agonists” (J Med Chem, 2018).
≈ marks a conversion by molar mass, not a printed value. Blank lines part the entries; values can stand above or below the molecule they belong to. Calls of active or inactive are those of the source. The calls are words filed in the database; no cut-off is given here.

Tests used:
[1] = 1-octanol/aqueous buffer distribution coefficient, log D of compound at pH 7.4; assay type: physicochemical; conditions: 1-octanol/aqueous buffer, read-out: logD
[2] = target: T1, Growth hormone secretagogue receptor type 1 (Homo sapiens, UniProt Q92847); experiment: Agonist activity at human GHS receptor assessed as intracellular myo-IP1 secretion after 90 mins by HTRF analysis; assay type: functional, cell-based; conditions: read-out: EC50
T1 sequence (Q92847 whole entry): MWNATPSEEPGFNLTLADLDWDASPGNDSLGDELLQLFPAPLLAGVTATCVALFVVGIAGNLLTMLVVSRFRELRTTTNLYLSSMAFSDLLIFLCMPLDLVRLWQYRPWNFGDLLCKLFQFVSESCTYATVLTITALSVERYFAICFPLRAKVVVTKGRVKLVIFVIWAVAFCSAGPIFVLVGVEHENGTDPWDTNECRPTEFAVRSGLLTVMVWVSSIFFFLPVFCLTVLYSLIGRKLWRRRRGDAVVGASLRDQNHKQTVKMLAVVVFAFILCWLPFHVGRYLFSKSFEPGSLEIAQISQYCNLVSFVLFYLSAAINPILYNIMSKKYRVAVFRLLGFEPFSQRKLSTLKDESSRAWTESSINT

[3] = Drug level in human liver microsomes treated with 1-Methyl-N-[(1S,2S)-1-{[(2S)-4-methylmorpholine-2-carbonyl]-amino}-2,3-dihydro-1H-inden-2-yl]-1H-indole-5-carboxamide by LC-MS/MS method; assay type: ADME, microsome
[4] = Drug level in rat hepatocytes treated with 1-Methyl-N-[(1S,2S)-1-{[(2S)-4-methylmorpholine-2-carbonyl]-amino}-2,3-dihydro-1H-inden-2-yl]-1H-indole-5-carboxamide by LC-MS/MS method; assay type: ADME, cell-based, Hepatocyte
[5] = Apparent intrinsic permeability across apical to basolateral side in human Caco2 cells at pH 6.5; assay type: ADME, cell-based; conditions: Caco-2, pH 6.5
[6] = Ratio of unbound drug level in brain to plasma in Beagle dog at 1 mg/kg, iv or 2 mg/kg, po after 24 hrs by LC-MS/MS analysis; assay type: ADME, organism-based, Canis lupus familiaris; conditions: read-out: K(p,uu,brain)
[7] = target: T1, Growth hormone secretagogue receptor type 1; experiment: Displacement of human [125I]-ghrelin from GHS-R1a (unknown origin) expressed in HEK293 cell membranes after 1 hr by radioligand binding assay; conditions: read-out: IC50
[8] = Volume of distribution in Beagle dog at 1 mg/kg, iv or 2 mg/kg, po after 24 hrs by LC-MS/MS analysis; assay type: ADME, organism-based, Canis lupus familiaris; conditions: in vivo
Summary of the method: (§1)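 Male/female beagles (2–5 y, 12–15 kg) were fasted overnight. IV: about 1 mg/Kg as a 15-min infusion to two animals, in 5% DMSO/95% SBE-β-CD (30% w/v) adjusted to pH 7.5. PO: about 2 mg/Kg by gavage, in the same vehicle or 0.5% HPMC/0.1% Tween 80 suspension. Jugular blood was drawn 0.03–24 h (IV) or 0.17–24 h (PO). K2-EDTA plasma analysed by LC-MS/MS.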

[9] = Apparent permeability across basolateral to apical side in human Caco2 cells at pH 7.4; assay type: ADME, cell-based; conditions: Caco-2, pH 7.4
[10] = Half life in Beagle dog at 2 mg/kg, po after 24 hrs by LC-MS/MS analysis; assay type: ADME, organism-based, Canis lupus familiaris; conditions: in vivo; summary of the method: as §1
[11] = Apparent permeability across apical to basolateral side in human Caco2 cells at pH 7.4; assay type: ADME, cell-based; conditions: Caco-2, pH 7.4
[12] = Oral bioavailability in Beagle dog at 2 mg/kg after 24 hrs by LC-MS/MS analysis; assay type: ADME, organism-based, Canis lupus familiaris; conditions: in vivo; summary of the method: as §1
[13] = Clearance in Beagle dog at 1 mg/kg, iv or 2 mg/kg, po after 24 hrs by LC-MS/MS analysis; assay type: ADME, organism-based, Canis lupus familiaris; conditions: in vivo; summary of the method: as §1
[14] = test system: Canis familiaris; experiment: Increase in plasma IGF1 level in Beagle dog at 4 mg/kg, po measured after 4 to 7 hrs post dose by ELIS; assay type: functional, organism-based; conditions: Canis lupus familiaris
Summary of the method: (§2)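 Dog blood taken before dosing and at 15, 30, 45 min and 1, 2, 4, 7, 12, 24 h post dose into K2EDTA tubes. Centrifuged at 4°C; plasma frozen below -80°C until IGF-1 analysis.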

[15] = Efflux ratio of apparent permeability across basolateral to apical over apical to basolateral side in human Caco2 cells; assay type: ADME, cell-based; conditions: Caco-2
Summary of the method: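 Caco-2 monolayers; Papp measured in both directions at pH 7.4 (units 1E-6 cm/s). Efflux ratio taken as Papp basolateral-to-apical divided by Papp apical-to-basolateral.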

[16] = target: T2, Cytochrome P450 2C19 (Homo sapiens, UniProt P33261); experiment: Inhibition of CYP2C19 (unknown origin); assay type: ADME
T2 sequence (P33261 whole entry): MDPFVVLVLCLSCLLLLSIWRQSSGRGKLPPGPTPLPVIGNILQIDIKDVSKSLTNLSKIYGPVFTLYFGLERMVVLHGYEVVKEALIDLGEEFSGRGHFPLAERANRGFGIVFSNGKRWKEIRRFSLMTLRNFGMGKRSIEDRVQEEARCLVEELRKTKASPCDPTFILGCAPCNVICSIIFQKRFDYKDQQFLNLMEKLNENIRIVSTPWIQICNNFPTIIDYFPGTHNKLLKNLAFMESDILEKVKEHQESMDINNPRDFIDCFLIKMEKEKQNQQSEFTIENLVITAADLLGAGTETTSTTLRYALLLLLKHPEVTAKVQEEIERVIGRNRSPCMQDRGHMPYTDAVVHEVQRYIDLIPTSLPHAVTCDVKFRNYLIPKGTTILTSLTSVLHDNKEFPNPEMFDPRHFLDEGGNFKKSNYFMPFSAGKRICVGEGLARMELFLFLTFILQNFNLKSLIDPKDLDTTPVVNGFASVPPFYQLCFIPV

[17] = target: Cytochrome P450 3A4 (Homo sapiens, UniProt P08684); experiment: Inhibition of CYP3A4 (unknown origin); assay type: ADME
Sequence of Cytochrome P450 3A4 (P08684 whole entry): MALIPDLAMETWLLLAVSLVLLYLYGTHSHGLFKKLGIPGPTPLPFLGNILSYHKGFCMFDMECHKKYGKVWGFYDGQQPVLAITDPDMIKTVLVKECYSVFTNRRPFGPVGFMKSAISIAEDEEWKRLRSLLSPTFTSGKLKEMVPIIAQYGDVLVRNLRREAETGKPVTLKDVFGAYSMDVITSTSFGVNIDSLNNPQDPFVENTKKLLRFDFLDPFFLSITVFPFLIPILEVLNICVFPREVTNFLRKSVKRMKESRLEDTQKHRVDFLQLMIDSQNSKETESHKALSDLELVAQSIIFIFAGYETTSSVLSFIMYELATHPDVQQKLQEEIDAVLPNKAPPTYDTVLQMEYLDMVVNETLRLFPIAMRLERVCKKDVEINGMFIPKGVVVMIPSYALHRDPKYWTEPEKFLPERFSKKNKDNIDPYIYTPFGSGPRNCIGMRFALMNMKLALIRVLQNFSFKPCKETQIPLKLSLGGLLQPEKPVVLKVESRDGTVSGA

[18] = Protein binding in rat plasma; assay type: ADME, cell-free; conditions: read-out: PPB (converted)
[19] = Clearance in Han-Wister rat at 1 mg/kg, iv bolus or 2 mg/kg, po after 24 hrs by LC-MS/MS analysis; assay type: ADME, organism-based; conditions: Han-Wistar, in vivo
Summary of the method: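 Male Han Wistar rats (7–8 weeks, 200–300 g). IV bolus of about 1 mg/Kg via tail vein to two animals, in 5% DMSO/95% SBE-β-CD (30% w/v), pH 7.5. Oral dose of about 2 mg/Kg in the same vehicle. Jugular blood collected from pre-dose to 24 h. K2-EDTA plasma kept at -75±15 °C and analysed by LC-MS/MS.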

[20] = Protein binding in human plasma; assay type: ADME, cell-free; conditions: read-out: PPB (converted)
[21] = target: Voltage-gated inwardly rectifying potassium channel KCNH2 (Homo sapiens, UniProt Q12809); experiment: Inhibition of human ERG expressed in CHO cells; assay type: cell-based
Sequence of Voltage-gated inwardly rectifying potassium channel KCNH2 (Q12809 whole entry): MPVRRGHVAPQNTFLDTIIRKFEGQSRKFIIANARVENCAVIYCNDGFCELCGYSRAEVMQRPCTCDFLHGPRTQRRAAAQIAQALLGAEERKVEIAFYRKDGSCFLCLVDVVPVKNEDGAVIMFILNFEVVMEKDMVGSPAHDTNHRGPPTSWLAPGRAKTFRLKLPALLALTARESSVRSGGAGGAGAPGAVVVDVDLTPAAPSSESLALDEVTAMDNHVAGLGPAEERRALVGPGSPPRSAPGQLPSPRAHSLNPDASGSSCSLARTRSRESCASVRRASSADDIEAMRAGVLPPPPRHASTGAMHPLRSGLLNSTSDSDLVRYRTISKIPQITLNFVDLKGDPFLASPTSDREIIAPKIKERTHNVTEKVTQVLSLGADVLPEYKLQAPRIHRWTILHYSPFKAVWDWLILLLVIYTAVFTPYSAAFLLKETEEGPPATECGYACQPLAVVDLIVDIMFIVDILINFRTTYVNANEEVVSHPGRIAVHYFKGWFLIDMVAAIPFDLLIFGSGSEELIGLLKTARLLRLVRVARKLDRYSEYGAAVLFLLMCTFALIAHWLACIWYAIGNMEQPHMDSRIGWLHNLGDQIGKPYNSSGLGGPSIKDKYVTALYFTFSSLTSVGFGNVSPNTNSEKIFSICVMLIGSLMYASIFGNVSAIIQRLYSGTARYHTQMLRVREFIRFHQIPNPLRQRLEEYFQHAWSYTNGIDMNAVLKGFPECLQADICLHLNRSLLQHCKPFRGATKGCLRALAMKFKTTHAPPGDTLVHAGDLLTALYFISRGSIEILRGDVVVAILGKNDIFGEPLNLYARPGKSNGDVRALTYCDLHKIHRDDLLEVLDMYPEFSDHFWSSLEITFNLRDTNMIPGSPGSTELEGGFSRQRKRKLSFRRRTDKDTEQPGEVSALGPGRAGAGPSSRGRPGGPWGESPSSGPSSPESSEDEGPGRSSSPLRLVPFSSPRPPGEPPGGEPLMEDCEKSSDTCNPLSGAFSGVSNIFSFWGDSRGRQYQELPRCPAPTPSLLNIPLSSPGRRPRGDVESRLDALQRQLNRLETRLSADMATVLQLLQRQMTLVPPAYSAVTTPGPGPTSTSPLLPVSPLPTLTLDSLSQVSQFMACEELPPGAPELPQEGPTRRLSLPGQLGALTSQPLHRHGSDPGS
Summary of the method: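 hERG currents recorded from CHO cells expressing hERG.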

[22] = test system: Rattus norvegicus; experiment: Renal clearance in Han-Wister rat at 1 mg/kg, iv bolus or 2 mg/kg, po after 24 hrs by LC-MS/MS analysis; assay type: ADME, organism-based; conditions: in vivo
[23] = target: T2, Cytochrome P450 2C19; experiment: Drug metabolism assessed as CYP2C19 (unknown origin)-mediated hydroxylation of methyl group of indole; assay type: ADME
[24] = Intrinsic clearance in human liver microsomes; assay type: ADME, microsome; conditions: read-out: CLH
[25] = Time dependent inhibition of CYP450 in human liver microsomes; assay type: ADME
[26] = target: T3, Mu-type opioid receptor (Homo sapiens, UniProt P35372); experiment: Agonist activity at mu1-opioid receptor (unknown origin) by cell-based assay
T3 sequence (P35372 whole entry): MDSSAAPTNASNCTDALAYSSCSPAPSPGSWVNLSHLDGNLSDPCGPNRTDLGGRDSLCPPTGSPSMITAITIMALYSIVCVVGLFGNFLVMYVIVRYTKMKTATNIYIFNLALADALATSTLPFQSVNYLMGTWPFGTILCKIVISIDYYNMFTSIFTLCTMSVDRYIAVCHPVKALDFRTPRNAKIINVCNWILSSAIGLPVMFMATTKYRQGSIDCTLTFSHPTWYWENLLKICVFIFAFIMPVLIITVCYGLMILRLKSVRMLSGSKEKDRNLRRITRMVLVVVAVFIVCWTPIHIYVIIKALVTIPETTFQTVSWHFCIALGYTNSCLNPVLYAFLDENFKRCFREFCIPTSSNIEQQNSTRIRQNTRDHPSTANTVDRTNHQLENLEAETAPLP

[27] = Drug elimination in Beagle dog urine by LC-MS/MS analysis; assay type: ADME, Canis lupus familiaris; conditions: read-out: Drug excretion
[28] = Protein binding in dog plasma; assay type: ADME, cell-free, Canis lupus familiaris; conditions: read-out: PPB (converted)
[29] = organism: Canis familiaris; experiment: Drug metabolism in Beagle dog assessed as hydroxylation of 5-methyl of indole ring by LC-MS/MS analysis; assay type: ADME, organism-based, Canis lupus familiaris; conditions: in vivo
[30] = test system: Canis familiaris; experiment: Increase in plasma IGF1 level in Beagle dog at 8 mg/kg, po measured after 24 hrs post dose by ELIS; assay type: functional, organism-based; conditions: Canis lupus familiaris; summary of the method: as §2
[31] = target: Cytochrome P450 2C9 (Homo sapiens, UniProt P11712); experiment: Inhibition of CYP2C9 (unknown origin); assay type: ADME
Sequence of Cytochrome P450 2C9 (P11712 whole entry): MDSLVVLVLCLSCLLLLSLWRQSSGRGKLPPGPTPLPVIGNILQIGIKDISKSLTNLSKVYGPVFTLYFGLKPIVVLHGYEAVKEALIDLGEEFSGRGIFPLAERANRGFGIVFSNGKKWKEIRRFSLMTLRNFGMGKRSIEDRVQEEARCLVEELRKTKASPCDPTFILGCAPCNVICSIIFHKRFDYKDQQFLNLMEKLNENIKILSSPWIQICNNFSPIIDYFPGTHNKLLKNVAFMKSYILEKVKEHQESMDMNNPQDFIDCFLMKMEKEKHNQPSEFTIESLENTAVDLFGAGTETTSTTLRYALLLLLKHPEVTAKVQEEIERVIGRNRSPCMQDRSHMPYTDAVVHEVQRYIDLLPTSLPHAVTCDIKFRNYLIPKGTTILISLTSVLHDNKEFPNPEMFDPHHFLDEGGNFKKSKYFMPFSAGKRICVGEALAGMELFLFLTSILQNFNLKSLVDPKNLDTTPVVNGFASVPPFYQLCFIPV

[32] = target: T4, Cytochrome P450 1A2 (Homo sapiens, UniProt P05177); experiment: Inhibition of CYP1A2 (unknown origin); assay type: ADME
T4 sequence (P05177 whole entry): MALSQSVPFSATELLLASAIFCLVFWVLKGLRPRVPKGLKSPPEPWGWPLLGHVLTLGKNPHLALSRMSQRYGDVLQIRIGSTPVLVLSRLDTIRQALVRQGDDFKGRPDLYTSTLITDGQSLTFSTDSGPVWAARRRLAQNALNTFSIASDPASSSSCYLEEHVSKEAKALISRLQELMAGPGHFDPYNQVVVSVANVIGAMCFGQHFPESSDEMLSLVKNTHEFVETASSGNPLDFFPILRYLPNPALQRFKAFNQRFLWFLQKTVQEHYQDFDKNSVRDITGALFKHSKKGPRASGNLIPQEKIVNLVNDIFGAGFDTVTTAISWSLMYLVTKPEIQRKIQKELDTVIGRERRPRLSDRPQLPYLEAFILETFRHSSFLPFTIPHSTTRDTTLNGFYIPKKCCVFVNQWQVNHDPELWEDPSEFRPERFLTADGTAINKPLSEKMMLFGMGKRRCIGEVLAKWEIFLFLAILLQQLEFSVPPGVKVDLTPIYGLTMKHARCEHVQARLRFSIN

[33] = Intrinsic clearance in rat liver microsomes; assay type: ADME, microsome; conditions: read-out: CLH
[34] = Intrinsic clearance in dog liver microsomes; assay type: ADME, Canis lupus familiaris, microsome; conditions: read-out: CLH
[35] = target: Cytochrome P450 2D6 (Homo sapiens, UniProt P10635); experiment: Inhibition of CYP2D6 (unknown origin); assay type: ADME
Sequence of Cytochrome P450 2D6 (P10635 whole entry): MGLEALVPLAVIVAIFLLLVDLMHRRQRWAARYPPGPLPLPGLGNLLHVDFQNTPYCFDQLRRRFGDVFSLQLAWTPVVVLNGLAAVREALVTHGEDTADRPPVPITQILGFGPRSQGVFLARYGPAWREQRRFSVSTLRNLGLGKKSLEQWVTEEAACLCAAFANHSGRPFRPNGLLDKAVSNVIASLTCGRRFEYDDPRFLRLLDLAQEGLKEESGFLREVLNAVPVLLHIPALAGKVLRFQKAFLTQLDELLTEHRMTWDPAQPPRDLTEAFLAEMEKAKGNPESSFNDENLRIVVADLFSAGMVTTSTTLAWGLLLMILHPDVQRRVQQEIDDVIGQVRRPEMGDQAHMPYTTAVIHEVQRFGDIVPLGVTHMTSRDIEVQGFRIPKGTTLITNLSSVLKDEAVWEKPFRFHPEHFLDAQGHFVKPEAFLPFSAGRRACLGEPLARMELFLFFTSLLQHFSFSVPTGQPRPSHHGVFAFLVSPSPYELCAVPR

[36] = target: T3, Mu-type opioid receptor; experiment: Agonist activity at mu1-opioid receptor (unknown origin)
[37] = Solubility of compound; assay type: physicochemical
[38] = Fraction absorbed in Beagle dog at 2 mg/kg, po after 24 hrs by LC-MS/MS analysis; assay type: ADME, organism-based, Canis lupus familiaris; conditions: in vivo, read-out: Fabs
[39] = Drug metabolism in human liver microsomes assessed as 1-Methyl-N-((1S,2S)-1-((S)-morpholine-2-carboxamido)-2,3-dihydro-1H-inden-2-yl)-1H-indole-5-carboxamide formation by LC-MS/MS method; assay type: ADME, microsome
[40] = Drug metabolism in rat hepatocytes assessed as 1-Methyl-N-((1S,2S)-1-((S)-morpholine-2-carboxamido)-2,3-dihydro-1H-inden-2-yl)-1H-indole-5-carboxamide formation by LC-MS/MS method; assay type: ADME, cell-based, Hepatocyte
[41] = Stability in human liver microsomes assessed as formation of aldehyde adducts by LC-MS/MS method; assay type: ADME, microsome
[42] = Stability in human liver microsomes assessed as formation of iminium ions by LC-MS/MS method; assay type: ADME, microsome
[43] = test system: Hepatocyte; experiment: Stability in rat hepatocytes assessed as formation of iminium ions by LC-MS/MS method; assay type: ADME, cell-based
[44] = test system: Hepatocyte; experiment: Stability in rat hepatocytes assessed as formation of aldehyde adducts by LC-MS/MS method; assay type: ADME, cell-based

logD [1]: 1.8
EC50 [2]: 52 nM
Drug metabolism [3]: Metabolite_Detected
Drug metabolism [4]: Metabolite_Detected
SMILES: Cn1ccc2cc(C(=O)N[C@H]3Cc4ccccc4[C@@H]3NC(=O)[C@@H]3CNCCO3)ccc21

Papp A→B [5]: 44.4 ×10⁻⁶ cm/s
Kp uu at 24 h [6]: 0.292
IC50 [7]: 14 nM
Vd [8]: 2.1 L/kg
Papp B→A [9]: 7.5 ×10⁻⁶ cm/s
half-life [10]: 1.2 h
Papp A→B [11]: 15.3 ×10⁻⁶ cm/s
logD [1]: 3.7
EC50 [2]: 1.4 nM
bioavailability [12]: 39%
clearance [13]: 28 mL/min/kg
efflux ratio [15]: 0.5
SMILES: Cc1ccc2[nH]c(C(=O)N[C@H]3Cc4ccccc4[C@@H]3NC(=O)[C@@H]3CN(C)CCO3)cc2c1
Activity [14]: Active

IC50 [16]: > 20000 nM
IC50 [17]: > 20000 nM
fraction unbound [18]: 0.96
clearance [19]: 170 mL/min/kg
Papp A→B [5]: < 2.4 ×10⁻⁶ cm/s
Kp uu at 24 h [6]: < 0.02
IC50 [7]: 4 nM
fraction unbound [20]: 0.88
Vd [8]: 4.8 to 5.8 L/kg
Papp B→A [9]: 17.7 ×10⁻⁶ cm/s
CL [22]: > 5%
half-life [10]: 13.2 to 16.6 h
Papp A→B [11]: 0.6 ×10⁻⁶ cm/s
logD [1]: 2.4
Drug metabolism [23]: Metabolite_Detected
EC50 [2]: 2 nM
microsomal CLint [24]: 4 to 9 µL/min/mg
TDI [25]: Not Active
IC50 [26]: 234 nM
dose excreted [27]: 2%
fraction unbound [28]: 0.92
Drug metabolism [29]: Metabolite_Detected
bioavailability [12]: 9 to 13%
IC50 [31]: > 20000 nM
IC50 [32]: > 20000 nM
microsomal CLint [33]: 48 µL/min/mg
microsomal CLint [34]: 9 µL/min/mg
IC50 [35]: > 20000 nM
clearance [13]: 18.8 to 26 mL/min/kg
IC50 [36]: 79.4 nM
solubility [37]: 100 µM (≈ 39 µg/mL)
efflux ratio [15]: 67.2
Fa at 24 h [38]: 20%
SMILES: CN(C)CCNC(=O)[C@H]1c2ccccc2C[C@@H]1NC(=O)c1cc2ccccc2[nH]1
IC50 [21]: 31600 nM
Activity [30]: Active

Drug metabolism [39]: Metabolite_Detected
IC50 [7]: 241 nM
Drug metabolism [40]: Metabolite_Detected
Stability [41]: Unstable
Stability [42]: Unstable
logD [1]: 2.6
EC50 [2]: 21 nM
Stability [43]: Unstable
Stability [44]: Unstable
SMILES: CN1CCO[C@H](C(=O)N[C@H]2c3ccccc3C[C@@H]2NC(=O)c2ccc3c(ccn3C)c2)C1
